Results on 55 compounds are retold here after ChEMBL document CHEMBL3046721, “3-(Arylthiomethyl)isoxazole-4,5-dicarboxamides: chemoselective nucleophilic chemistry and insecticidal activity” (2009).

Active and inactive are the calls of the source.

The test system of one test is Aedes aegypti. The experiment in a line: Insecticidal activity against larvae of Aedes aegypti assessed as mortality after 3 days by high-throughput screening assay. Format: functional, organism-based. A digest of the protocol: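 One-day-old larvae placed in 96-well plates pre-treated with 6 μg/well, applied in 15 μl DMSO-acetone-water (1:1:8) and dried. Plates lidded, held at room temperature, mortality graded 3 days post-treatment. Six replicates per treatment.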

Test [1] deals with Spodoptera exigua. The test can be described thus: Insecticidal activity against larvae of Spodoptera exigua fed with artificial diet containing compound assessed as mortality after 6 days by high-throughput screening assay. Format: functional. On the set-up: concentration or dose not given beside the values. In outline: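 Artificial diet (100 μl/well, 96-well) pretreated with 12 μg compound in 30 μl DMSO-acetone-water (2:1:7), dried several hours, then seeded with eggs. Plates covered, kept in dark at 29°C, mortality recorded 6 days post-treatment. Six replicates per treatment.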

In test [2] the test system is Spodoptera exigua. The experiment in a line: Insecticidal activity against second-instar larval stage of Spodoptera exigua fed with artificial diet containing compound assessed as mortality at 50 ug/cm2 after 5 days by diet-based secondary assay. Type of test: functional. Conditions: 120 h. A digest of the protocol: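 Second-instar larvae on 128-well trays with 1 mL diet dosed at 50 μg/cm2, eight wells per treatment under clear plastic. Percent mortality averaged over the eight wells, scored 5 days after assay start; tested only on primary-screen hits (>67% mortality).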

For another test, the system named is Helicoverpa zea. The test can be described thus: Insecticidal activity against second-instar larval stage of Helicoverpa zea (corn earworm) fed with artificial diet containing compound assessed as mortality after 5 days by diet-based secondary assay. Type of test: functional, organism-based. A digest of the protocol: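 Follow-up for primary-screen hits (>67% mortality): 128-well diet trays, 1 mL diet containing selected dosages, second-instar larvae. Wells covered with clear plastic, eight wells per treatment, percent mortality averaged over eight wells at 5 days. Approximate LC50 estimated by probit analysis.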

For the compound `CCCNC(=O)c1onc(CSc2ccccc2)c1C(=O)NCCC`, the mortality result with Aedes aegypti is “inactive”. Besides, the mortality in the test on Spodoptera exigua [1] is reported as 50%.

`CC(C)CCNC(=O)c1onc(CSc2ccccn2)c1C(=O)NCCC(C)C`: the mortality entry in the test with Aedes aegypti was “inactive”.

Take `CCCNC(=O)c1onc(CSc2ccncc2)c1C(=O)NCCC`: in the test on Aedes aegypti, the mortality entry was “inactive”. In the test with Spodoptera exigua [1], the mortality is 33%.

Consider `Cc1cc(C)cc(SCc2noc(C(=O)NCCC(C)C)c2C(=O)NCCC(C)C)c1`, for which the mortality result in the test on Aedes aegypti is “inactive”.

On to `COCCNC(=O)c1c(CS(=O)(=O)c2ccc(Cl)cc2)noc1C(=O)NCc1ccccc1`, for which, in the test with Spodoptera exigua [2], the mortality at 50 µg/cm2 stood at 0%. The mortality entry with Helicoverpa zea and in the test with Aedes aegypti was “inactive” each time. Also, the mortality in the test on Spodoptera exigua [1] came out at 100%.

In the case of `CCCNC(=O)c1c(CS(=O)(=O)c2ccc(Cl)cc2)noc1C(=O)NCc1ccccc1`, the mortality at 50 µg/cm2 in the test on Spodoptera exigua [2] came out at 0%. In addition, the mortality entry in the test with Helicoverpa zea and in the test with Aedes aegypti was “inactive” in each case. For the same compound, in the test with Spodoptera exigua [1], the mortality is 100%.

In the case of `CC(C)CCNC(=O)c1onc(CSc2ccccc2)c1C(=O)NCCC(C)C`, the mortality entry in the test with Aedes aegypti was “inactive”. The mortality in the test with Spodoptera exigua [1] is listed as 33%.

In the case of `C=CCNC(=O)c1onc(CSc2cc(C)cc(C)c2)c1C(=O)NCC=C`, the mortality entry with Aedes aegypti was “inactive”. In addition, the mortality in the test with Spodoptera exigua [1] is recorded as 17%.

For `CC(C)CCNC(=O)c1c(CSc2ccccc2)noc1C(=O)NCc1ccccc1`, the mortality at 50 µg/cm2 in the test on Spodoptera exigua [2] was 0%. Further, the mortality result in the test on Aedes aegypti was “inactive”. Also, the mortality with Spodoptera exigua [1] was 67%.

Regarding `C=CCNC(=O)c1c(CSc2ccccc2)noc1C(=O)NCc1ccccc1`, the mortality entry in the test with Aedes aegypti was “inactive”. Further, the mortality in the test with Spodoptera exigua [1] amounted to 0%.

Regarding `COCCNC(=O)c1onc(CSc2ccccc2)c1C(=O)NCCOC`, the mortality at 50 µg/cm2 in the test with Spodoptera exigua [2] stood at 0%. Further, the mortality result with Helicoverpa zea and in the test with Aedes aegypti was “inactive” each time. In addition, in the test on Spodoptera exigua [1], the mortality is given as 83%.

`COCCNC(=O)c1c(CSc2ccc(Cl)cc2)noc1C(=O)NCc1ccccc1`: in the test on Aedes aegypti, the mortality entry was “inactive”. In addition, the mortality in the test with Spodoptera exigua [1] was found to be 17%.

On to `Cc1cc(C)cc(SCc2noc(C(=O)NCc3ccccc3)c2C(=O)NCc2ccccc2)c1`, for which the mortality at 50 µg/cm2 with Spodoptera exigua [2] is 0%. The mortality result in the test on Helicoverpa zea and in the test with Aedes aegypti was “inactive” throughout. The mortality in the test on Spodoptera exigua [1] was determined as 83%.

As to `CCCNC(=O)c1onc(CSc2cc(C)cc(C)c2)c1C(=O)NCCC`, the mortality result in the test with Aedes aegypti was “inactive”. The mortality in the test with Spodoptera exigua [1] came out at 50%.

Turning to `CCCCNC(=O)c1onc(CSc2ccccn2)c1C(=O)NCCCC`, the mortality result with Aedes aegypti was “inactive”.

As to `CC(C)NC(=O)c1c(CSc2ccccc2)noc1C(=O)NCc1ccccc1`, the mortality at 50 µg/cm2 in the test on Spodoptera exigua [2] amounted to 0%. In addition, the mortality result in the test on Helicoverpa zea and with Aedes aegypti was “inactive” throughout. In addition, in the test on Spodoptera exigua [1], the mortality was 83%.

On to `CC(C)NC(=O)c1onc(CSc2ccc(Cl)cc2)c1C(=O)NC(C)C`, for which the mortality at 50 µg/cm2 in the test with Spodoptera exigua [2] is 0%. In addition, the mortality entry in the test on Helicoverpa zea and with Aedes aegypti was “inactive” throughout. Also, the mortality in the test with Spodoptera exigua [1] came out at 83%.

As for `COCCNC(=O)c1onc(CSc2ccc(F)cc2)c1C(=O)NCCOC`, the mortality at 50 µg/cm2 in the test with Spodoptera exigua [2] stood at 0%. In the test with Aedes aegypti, the mortality result was “inactive”. Further, the mortality in the test with Spodoptera exigua [1] is 67%.

Consider `C=CCNC(=O)c1onc(CSc2ccccn2)c1C(=O)NCC=C`, for which the mortality result in the test on Aedes aegypti is “inactive”. Also, in the test on Spodoptera exigua [1], the mortality was determined as 17%.

Turning to `COCCNC(=O)c1onc(CSc2cccc(OC)c2)c1C(=O)NCCOC`, the mortality at 50 µg/cm2 with Spodoptera exigua [2] came to 0%. In addition, the mortality result in the test with Aedes aegypti was “inactive”. Further, the mortality with Spodoptera exigua [1] is listed as 67%.

`O=C(NCc1ccccc1)c1onc(CSc2ccccn2)c1C(=O)NCc1ccccc1`: the mortality at 50 µg/cm2 with Spodoptera exigua [2] amounted to 0%. Also, the mortality entry in the test on Aedes aegypti is “inactive”. Further, the mortality with Spodoptera exigua [1] came out at 67%.

`COCCNC(=O)c1onc(CSc2ccncc2)c1C(=O)NCCOC`: the mortality result in the test on Aedes aegypti is “inactive”. Besides, in the test on Spodoptera exigua [1], the mortality came to 50%.

In the case of `COCCNC(=O)c1onc(CSc2ccccn2)c1C(=O)NCCOC`, in the test with Aedes aegypti, the mortality entry is “inactive”. Besides, the mortality in the test on Spodoptera exigua [1] is recorded as 17%.

On to `C=CCNC(=O)c1onc(CSc2ccc(F)cc2)c1C(=O)NCC=C`, for which the mortality at 50 µg/cm2 with Spodoptera exigua [2] amounted to 0%. The mortality entry with Aedes aegypti was “inactive”. Also, the mortality with Spodoptera exigua [1] is listed as 67%.

In the case of `CCCCNC(=O)c1onc(CSc2cc(C)cc(C)c2)c1C(=O)NCCCC`, in the test on Aedes aegypti, the mortality result was “inactive”.

Regarding `CCCNC(=O)c1onc(CSc2ccc(F)cc2)c1C(=O)NCCC`, the mortality entry in the test with Aedes aegypti was “inactive”. In addition, in the test on Spodoptera exigua [1], the mortality was determined as 33%.

On to `C=CCNC(=O)c1onc(CSc2cccc(OC)c2)c1C(=O)NCC=C`, for which, in the test with Spodoptera exigua [2], the mortality at 50 µg/cm2 was 0%. Further, the mortality entry in the test with Aedes aegypti was “inactive”. Besides, the mortality in the test on Spodoptera exigua [1] stood at 67%.

As for `O=C(NCc1ccccc1)c1onc(CSc2ccccc2)c1C(=O)NCc1ccccc1`, the mortality entry in the test on Aedes aegypti is “inactive”. Besides, the mortality in the test with Spodoptera exigua [1] is 67%.

Regarding `C=CCNC(=O)c1onc(CSc2ccccc2)c1C(=O)NCC=C`, the mortality entry with Aedes aegypti was “inactive”. Further, in the test on Spodoptera exigua [1], the mortality is reported as 33%.

Take `COCCNC(=O)c1c(CSc2ccccc2)noc1C(=O)NCc1ccccc1`: the mortality result with Aedes aegypti was “inactive”. In addition, the mortality in the test with Spodoptera exigua [1] is 17%.

As for `COCCNC(=O)c1c(CS(=O)(=O)c2ccccc2)noc1C(=O)NCc1ccccc1`, the mortality entry in the test on Helicoverpa zea and with Aedes aegypti was “inactive” in each case. In addition, the mortality in the test with Spodoptera exigua [1] is 100%.

With `CC(C)NC(=O)c1onc(CSc2ccccc2)c1C(=O)NC(C)C`, the mortality at 50 µg/cm2 in the test on Spodoptera exigua [2] came out at 0%. In addition, the mortality entry with Aedes aegypti is “inactive”. Moreover, the mortality in the test on Spodoptera exigua [1] turned out to be 67%.

`C=CCNC(=O)c1onc(CSc2ccncc2)c1C(=O)NCC=C`: in the test on Aedes aegypti, the mortality entry was “inactive”. In the test on Spodoptera exigua [1], the mortality turned out to be 17%.

On to `CCCNC(=O)c1onc(CSc2cccc(OC)c2)c1C(=O)NCCC`, for which the mortality entry with Aedes aegypti is “inactive”. The mortality in the test on Spodoptera exigua [1] is 50%.

`C=CCNC(=O)c1onc(CSc2ccc(Cl)cc2)c1C(=O)NCC=C`: the mortality result with Aedes aegypti is “inactive”. Also, the mortality with Spodoptera exigua [1] was 17%.

As to `Cc1cc(C)cc(SCc2noc(C(=O)NC(C)C)c2C(=O)NC(C)C)c1`, the mortality result in the test with Aedes aegypti was “inactive”.

For the compound `CCCCNC(=O)c1c(CS(=O)(=O)c2ccccc2)noc1C(=O)NCc1ccccc1`, the mortality at 50 µg/cm2 in the test with Spodoptera exigua [2] came to 0%. Further, the mortality result with Aedes aegypti was “inactive”. Further, the mortality in the test on Spodoptera exigua [1] was 67%.

For the compound `CCCNC(=O)c1onc(CSc2ccc(Cl)cc2)c1C(=O)NCCC`, the mortality result in the test on Aedes aegypti was “inactive”. The mortality in the test with Spodoptera exigua [1] is listed as 50%.

Turning to `CCCCNC(=O)c1onc(CSc2ccc(Cl)cc2)c1C(=O)NCCCC`, the mortality result in the test on Aedes aegypti was “inactive”. Besides, in the test on Spodoptera exigua [1], the mortality is 33%.

In the case of `CC(C)NC(=O)c1onc(CSc2ccccn2)c1C(=O)NC(C)C`, the mortality entry in the test with Aedes aegypti is “inactive”. Also, the mortality in the test on Spodoptera exigua [1] turned out to be 50%.

With `CCCCNC(=O)c1onc(CSc2ccncc2)c1C(=O)NCCCC`, the mortality at 50 µg/cm2 in the test on Spodoptera exigua [2] is 0%. For the same compound, the mortality result with Aedes aegypti is “inactive”. Moreover, in the test with Spodoptera exigua [1], the mortality was 67%.

In the case of `O=C(NCc1ccccc1)c1onc(CSc2ccc(F)cc2)c1C(=O)NCc1ccccc1`, the mortality at 50 µg/cm2 in the test on Spodoptera exigua [2] worked out at 0%. Besides, the mortality result with Aedes aegypti was “inactive”. Besides, the mortality with Spodoptera exigua [1] is 67%.

Consider `CC(C)NC(=O)c1onc(CSc2ccc(F)cc2)c1C(=O)NC(C)C`, for which, in the test on Aedes aegypti, the mortality entry was “inactive”. The mortality in the test on Spodoptera exigua [1] was found to be 50%.

Consider `COCCNC(=O)c1onc(CSc2cc(C)cc(C)c2)c1C(=O)NCCOC`, for which, in the test with Aedes aegypti, the mortality result was “inactive”.

As for `COc1cccc(SCc2noc(C(=O)NCCC(C)C)c2C(=O)NCCC(C)C)c1`, in the test on Aedes aegypti, the mortality entry was “inactive”.

Consider `COc1cccc(SCc2noc(C(=O)NCc3ccccc3)c2C(=O)NCc2ccccc2)c1`, for which the mortality result in the test on Aedes aegypti was “inactive”. Also, the mortality in the test on Spodoptera exigua [1] is on record as 50%.

For `O=C(NCc1ccccc1)c1onc(CSc2ccncc2)c1C(=O)NCc1ccccc1`, the mortality result in the test with Aedes aegypti is “inactive”.

As for `O=C(NCc1ccccc1)c1onc(CSc2ccc(Cl)cc2)c1C(=O)NCc1ccccc1`, the mortality at 50 µg/cm2 with Spodoptera exigua [2] stood at 0%. Further, the mortality result in the test with Aedes aegypti was “inactive”. Further, the mortality with Spodoptera exigua [1] is on record as 67%.

As for `CC(C)NC(=O)c1c(CS(=O)(=O)c2ccc(Cl)cc2)noc1C(=O)NCc1ccccc1`, the mortality entry in the test on Aedes aegypti is “inactive”.

Turning to `CC(C)CCNC(=O)c1c(CSc2ccc(Cl)cc2)noc1C(=O)NCc1ccccc1`, the mortality at 50 µg/cm2 with Spodoptera exigua [2] was 0%. Further, the mortality result in the test with Aedes aegypti is “inactive”. For the same compound, the mortality with Spodoptera exigua [1] came to 67%.

Regarding `CCCCNC(=O)c1onc(CSc2ccccc2)c1C(=O)NCCCC`, the mortality result with Aedes aegypti is “inactive”.

In the case of `CCCCNC(=O)c1onc(CSc2ccc(F)cc2)c1C(=O)NCCCC`, the mortality entry in the test with Aedes aegypti is “inactive”. In addition, the mortality in the test with Spodoptera exigua [1] stood at 50%.

Take `CC(C)CCNC(=O)c1onc(CSc2ccncc2)c1C(=O)NCCC(C)C`: in the test with Spodoptera exigua [2], the mortality at 50 µg/cm2 came out at 0%. For the same compound, in the test with Aedes aegypti, the mortality entry is “inactive”. Besides, the mortality in the test with Spodoptera exigua [1] worked out at 83%.

For the compound `CCCNC(=O)c1onc(CSc2ccccn2)c1C(=O)NCCC`, in the test with Aedes aegypti, the mortality entry was “inactive”. The mortality with Spodoptera exigua [1] came out at 50%.

In the case of `CCCCNC(=O)c1onc(CSc2cccc(OC)c2)c1C(=O)NCCCC`, the mortality result in the test on Aedes aegypti was “inactive”.
